ERAP1 inh – inhibitors of human ERAP1 aminopeptidase; recombinant ERAP1, Leu-AMC fluorescence, 60 min; inhibition, % at 10.7 µM; 0.15% of 340,000 active; Q9NZ08;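 active = mean replicate inhibition of at least 30%, or all replicates individually reaching that 30% level; inactive = mean below 30% and not every replicate reaching it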;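 also: 0% = neutral control wells and 100% = L-leucinethiol positive control wells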
CAL PDZ FP-1 – inhibitors of human CAL PDZ peptide binding; Q9HD26; purified CAL PDZ, TMR-peptide fluorescence polarization, 1 h; inhibition, % at 20 µM; 0.02% of 330,000 active;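 active = highest replicate inhibition of at least 40%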;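 also: plate controls were DMSO neutral control wells for no effect and unlabeled competitor peptide control wells for full effect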
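Material – purified CerCALP PDZ construct · Detection – FP readout, S and P plane fluorescence · Measure – percent inhibition from loss of millipolarization · Controls – unlabelled peptide for full inhibition, DMSO wells as neutral · Probe or stimulus – TMR-labelled reporter peptide T*-PRC34 bound in PDZ groove · Times – 1 h at RT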
DENV2 CPE – inhibitors of DENV2 cytopathic effect. DENV2-infected cells, cytopathic effect rescue, plate reader. CPE inhibition, % at 9.99 µM. 1.7% of 350,000 active. AID 651640; in the data active = CPE inhibition above about 20%, passing the limit was not always enough; inconclusive = no clear call, values can overlap the other calls; tested in BHK-21 cells;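 also: 0% = median of neutral control wells and 100% = median of positive control wells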
S100A4 inh HTS – blocks human S100A4 binding to myosin IIA peptide | P26447 | 0.14% of 360,000 active | inhibition, % at 10.7 µM | S100A4/TAMRA-MyoIIA peptide fluorescence polarization;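 active = mean inhibition of at least 70% across replicates, with every replicate also reaching that level; inconclusive = mean inhibition reaches 70% but some replicates fall short; inactive = mean inhibition below 70%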
Target sequence (P26447 whole entry, looked up): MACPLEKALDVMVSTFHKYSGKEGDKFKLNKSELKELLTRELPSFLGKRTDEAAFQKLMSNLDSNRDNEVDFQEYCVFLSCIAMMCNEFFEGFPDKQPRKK
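Material: S100A4 monomer (human). Medium: Calcium-containing HEPES buffer, pH 7.2. Probe or stimulus: labelled myosin peptide probe, 5 nM. Compound dosing: one concentration per compound. Timing: polarization read 5 min after assay mix addition, stable 5–60 min. Benchmarks: DMSO as neutral control, TFP as positive control.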
CAL PDZ FP-2 – inhibitors of human CAL PDZ peptide binding | AID 602252 | Q9HD26 | inhibition, % at 24.9 µM | 0.92% of 300,000 active | purified CAL PDZ, TMR-peptide fluorescence polarization, 1 h;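 active = mean inhibition of at least 30% with at least half of replicates also reaching 30%; inconclusive = no clear call, values can overlap the other calls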;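 also: 0% = DMSO neutral control and 100% = excess unlabeled competitor peptide PRC23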
SIRT5 block – inhibitors of human sirtuin-5 desuccinylase; Q9NXA8; AID 652115; 1.1% of 330,000 active; inhibition, % at 15 µM; Purified SirT5, succinyl-peptide AMC, trypsin-coupled fluorescence; in the data active = inhibition above about 15%; inconclusive = no clear call, values can overlap the other calls
Target sequence (Q9NXA8 whole entry, looked up): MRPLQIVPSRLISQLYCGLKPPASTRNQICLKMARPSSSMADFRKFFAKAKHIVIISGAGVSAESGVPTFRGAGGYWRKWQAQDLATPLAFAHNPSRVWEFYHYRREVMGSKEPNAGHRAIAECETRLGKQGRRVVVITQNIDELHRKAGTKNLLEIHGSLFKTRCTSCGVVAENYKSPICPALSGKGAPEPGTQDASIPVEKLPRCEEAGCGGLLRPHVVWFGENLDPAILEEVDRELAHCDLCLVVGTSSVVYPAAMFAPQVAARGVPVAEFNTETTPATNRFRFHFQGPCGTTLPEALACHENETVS
Numbers without * were called inactive; ? = inconclusive; / = no result shown; + = active, no number. Only some compounds are listed: those with a hit (about 2.9% of all), similar ones and a draw of the others.

SMILES | ERAP1 inh | CAL PDZ FP-1 | DENV2 CPE | S100A4 inh HTS | CAL PDZ FP-2 | SIRT5 block
CC(C)C[C@@H]1CN(CCCC[C@H]2CNC(=O)C(=O)N2CCC2CCCCC2)C(=O)C(=O)N1Cc1ccccc1 | -2 | / | 24* | 3 | / | 7
CCN1/C(=C/C=C/C=C/C=C/c2sc3ccccc3[n+]2CC)Sc2ccccc21 | 31* | 0 | -4 | -71 | 13 | -2
CO[C@@H]1CC[C@H]2CCN(C)C(=O)C[C@@H](c3ccccc3)CN(C)C(=O)c3cccc(C#N)c3OC[C@H]1O2 | -2 | / | -1 | 3 | / | -3
C[C@@H]1CCCCO[C@@H](CN(C)S(=O)(=O)c2ccccc2)[C@H](C)CN([C@H](C)CO)C(=O)c2cc(NS(=O)(=O)c3ccccc3)ccc2O1 | -1 | / | -8 | -21 | / | 5
C[C@H]1CN([C@@H](C)CO)C(=O)c2cc(/C=C/c3ccccc3)cnc2O[C@@H]1CN(C)S(=O)(=O)c1cccs1 | 0 | / | 7 | 6 | / | -2
Cc1ccc(C(=O)N/N=C\c2ccccn2)cn1 | 1 | -1 | 12 | 0 | + | -2
Cc1noc(C)c1NC(=O)N(C)C[C@@H]1OCCCC[C@@H](C)Oc2ccc(NS(=O)(=O)c3ccc(Cl)cc3)cc2C(=O)N([C@H](C)CO)C[C@H]1C | -4 | / | -1 | 0 | / | 4
C[C@@H]1CN([C@@H](C)CO)C(=O)c2cc(NC(=O)Cc3ccccc3)ccc2O[C@@H](C)CCCCO[C@H]1CN(C)C(=O)c1ccccc1 | -4 | / | 8 | -2 | / | 0
CN(C)c1c([N+](=O)[O-])cc(N2C(=O)C=CC2=O)cc1[N+](=O)[O-] | / | -1 | / | / | 37* | /
O[C@@H]1CN(CC2CCCCC2)[C@@H](c2ccccc2)C[C@H]1n1cc(C2CC2)nn1 | 0 | / | 1 | 1 | / | -2
COc1ccc(C)cc1NS(=O)(=O)c1ccc2c(c1)N(C)CCO2 | -2 | -2 | 3 | 84* | -2 | -1
O=C(CCN1C(=O)/C(=C/c2ccc(Cl)cc2)SC1=S)Nc1cccc(C(=O)O)c1 | -1 | 0 | 4 | -4 | 20 | -1
CCc1ccccc1NC(=O)c1cnn(-c2ccccc2)c1C | 0 | / | ? | 4 | 75* | -3
C[C@H]1CN([C@@H](C)CO)C(=O)Cc2cc(NC(=O)Nc3ccc(F)cc3)ccc2O[C@@H]1CN(C)S(=O)(=O)c1cccs1 | 2 | / | -3 | -14 | / | -2
C[C@H](CO)N1C[C@H](C)[C@H](CN(C)Cc2ccncc2)Oc2cc(Br)ccc2S1(=O)=O | -2 | / | 7 | -5 | / | 15*
O=C(CCN1CCCCC1)NCC[C@@H]1CC[C@@H](NC(=O)C2CC2)[C@@H](CO)O1 | -2 | / | 1 | -27 | / | -2
C[C@H]1CN([C@@H](C)CO)S(=O)(=O)c2ccc(C3=CCCCC3)cc2O[C@H]1CN(C)C(=O)Cc1ccncc1 | 1 | / | 1 | 8 | / | 2
CNC(=O)C[C@@H]1CC[C@@H]2[C@@H](COc3ccc(NC(=O)c4cc(F)cc(F)c4)cc3C(=O)N2C)O1 | -2 | / | -3 | -7 | / | -1
C[C@@H]1CN([C@@H](C)CO)C(=O)c2cc(NS(=O)(=O)c3ccc(Cl)cc3)ccc2O[C@H]1CN(C)S(=O)(=O)c1ccc(F)cc1 | 1 | / | -1 | -3 | / | 7
C[C@@H]1CCCCO[C@H](CN(C)C(=O)CCC(F)(F)F)[C@H](C)CN([C@@H](C)CO)C(=O)c2cc(NC(=O)Nc3ccc4c(c3)OCO4)ccc2O1 | -2 | / | 26* | -3 | / | 7
Cc1cc(C(=O)Nc2cccc3c2O[C@@H](CN(C)C(=O)NC(C)C)[C@@H](C)CN([C@H](C)CO)C3=O)n(C)n1 | 2 | / | -1 | 9 | / | 2
Cc1ccc(-c2csc(NCCn3c(-c4ccncc4)nc4cc(C(F)(F)F)ccc43)n2)cc1 | 9 | -1 | 2 | -2 | -2 | 17*
CCCNC(=O)c1ccccc1NC(=O)C1=CSCCO1 | -1 | 0 | 0 | 0 | 78* | 0
COc1ccc2cc3cc(C(=O)N4CCCCCC4)oc3nc2c1 | / | -6 | / | / | -3 | /
Cc1nn(C)c(C(=O)Sc2cccc(Cl)c2)c1[N+](=O)[O-] | -6 | -1 | -5 | -2 | 95* | 3
SMILES | ERAP1 inh | CAL PDZ FP-1 | DENV2 CPE | S100A4 inh HTS | CAL PDZ FP-2 | SIRT5 block
c1ccc2c(CN3CCCCC3)csc2c1 | 7 | 0 | -4 | -4 | 0 | 15*
CN(C)CC(=O)Nc1ccc2c(c1)[C@H]1C[C@H](CC(=O)NCc3cccc(F)c3)O[C@@H](CO)[C@H]1O2 | 0 | / | 5 | 1 | / | 6
Cc1ccc(S(=O)(=O)Nc2ccc3c(c2)C(=O)N([C@H](C)CO)C[C@H](C)[C@H](CN(C)C(=O)c2ccccc2)OCCCC[C@@H](C)O3)cc1 | -1 | / | 0 | -4 | / | 0
N#C[C@H]1[C@@H](c2ccccc2)[C@@H](CO)N1C(=O)Cc1ccccc1 | 1 | / | -2 | -1 | / | 4
NC(=O)CC(NC(=O)Cc1ccc(Cl)cc1)c1ccc(NCc2ccccc2)c([N+](=O)[O-])c1 (stereo unspecified) | / | 0 | 28* | 1 | -2 | /
COc1cccc(S(=O)(=O)Nc2ccc3c(c2)OC[C@H](C)NC[C@H](C)[C@H](OC)CN(C)C3=O)c1 | 1 | / | 0 | 7 | / | 1
Cc1noc(C)c1NC(=O)N(C)C[C@@H]1Oc2ccc(NC(=O)Nc3ccccc3)cc2C(=O)N([C@H](C)CO)C[C@H]1C | -1 | / | -5 | -1 | / | -5
COc1cc(N2C(=O)C=CC2=O)c(OC)cc1Cl | 35* | 0 | 12 | -12 | / | /
O=C(Nc1cccc(F)c1)N1C[C@@H]2[C@H](c3ccccc31)[C@H](CO)N2C(=O)C1CCOCC1 | 2 | / | 8 | -4 | / | 2
O=C1c2ccccc2C(=O)N1Cc1ccco1 | / | -1 | / | / | -2 | /
CC(C)(C)NC(=S)N1CCC(C(=O)c2ccc(F)cc2)CC1 | 0 | -1 | 0 | -4 | -1 | -2
CC(C)CC#Cc1ccc([C@@H]2[C@H]3CN(C(=O)c4ccccn4)CC(=O)N3[C@H]2CO)cc1 | 2 | / | 0 | 3 | / | -1

Assay outcomes (PubChem BioAssay)
